The test can be described thus: Cytotoxicity against human EC109 cells at 50 ug/ml after 48 hrs by MTT assay. The format is functional. Conditions: ECa-109, 48 h. The essentials: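 EC109 cells grown in RPMI-1640 with 10% fetal calf serum, penicillin and streptomycin at 37 °C in 5% CO2. Seeded at 7000 cells/well; compound diluted in medium added next day for 48 h. MTT (0.5 mg/mL in PBS) then added for a further 4 h, formazan dissolved in DMSO, absorbance read at 570 nm.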
(Tetrazolium assays rely on reduction of a dye to a coloured formazan, in cell work by metabolically active cells.)

The inhibition is how much of the control response was suppressed. High values mean strong suppression, low ones little suppression. In turn, `COc1ccc(/C=C/C(=O)[C@H]2CC[C@H]3[C@H]4[C@H]([C@H](O)C[C@]23C)[C@@]2(C)CC[C@H](O)CC2=C[C@H]4O)cc1` registered an inhibition at 50 µg/mL of 55.3%.
`C[C@]12C[C@@H](O)[C@H]3[C@@H]([C@H](O)C=C4C[C@@H](O)CC[C@@]43C)[C@@H]1CC[C@@H]2C(=O)/C=C/c1ccc(Cl)cc1` displayed an inhibition at 50 µg/mL of 80.2%.
In turn, `C[C@]12C[C@@H](O)[C@H]3[C@@H]([C@H](O)C=C4C[C@@H](O)CC[C@@]43C)[C@@H]1CC[C@@H]2C(=O)/C=C/c1ccc(F)cc1` displayed an inhibition at 50 µg/mL of 76.8%.
`C[C@]12C[C@@H](O)[C@H]3[C@@H]([C@H](O)C=C4C[C@@H](O)CC[C@@]43C)[C@@H]1CC[C@@H]2C(=O)/C=C/c1ccc(N)cc1`: the inhibition at 50 µg/mL turned out to be 50.2%.
Compound `CC(=O)[C@H]1CC[C@H]2[C@@H]3CC=C4C[C@@H](O)CC[C@]4(C)[C@H]3CC[C@]12C` [PREGNENOLONE] yielded an inhibition at 50 µg/mL of 13.6%.
`C=C1C(=O)[C@]23[C@H](O)[C@H]1CC[C@H]2[C@@]12CO[C@]3(O)[C@@H](O)[C@@H]1C(C)(C)CC[C@@H]2O` [ORIDONIN] gave an inhibition at 50 µg/mL of 94.7%.
The result for `C[C@]12C[C@@H](O)[C@H]3[C@@H]([C@H](O)C=C4C[C@@H](O)CC[C@@]43C)[C@@H]1CC[C@@H]2C(=O)/C=C/c1cccc(Cl)c1` reads 76.4%.
Regarding `C[C@]12C[C@@H](O)[C@H]3[C@@H]([C@H](O)C=C4C[C@@H](O)CC[C@@]43C)[C@@H]1CC[C@@H]2C(=O)/C=C/c1ccccc1`, the inhibition at 50 µg/mL was 59.8%.
Compound `C[C@]12C[C@@H](O)[C@H]3[C@@H]([C@H](O)C=C4C[C@@H](O)CC[C@@]43C)[C@@H]1CC[C@@H]2C(=O)/C=C/c1cccc([N+](=O)[O-])c1` had an inhibition at 50 µg/mL of 72.4%.
In turn, `COc1ccccc1/C=C/C(=O)[C@H]1CC[C@H]2[C@H]3[C@H]([C@H](O)C[C@]12C)[C@@]1(C)CC[C@H](O)CC1=C[C@H]3O` yielded an inhibition at 50 µg/mL of 47.4%.
For the compound `C[C@]12C[C@@H](O)[C@H]3[C@@H]([C@H](O)C=C4C[C@@H](O)CC[C@@]43C)[C@@H]1CC[C@@H]2C(=O)/C=C/c1ccc(O)cc1`, the inhibition at 50 µg/mL worked out at 45.7%.
For `COc1cc(OC)c(/C=C/C(=O)[C@H]2CC[C@H]3[C@H]4[C@H]([C@H](O)C[C@]23C)[C@@]2(C)CC[C@H](O)CC2=C[C@H]4O)c(OC)c1`, 50 µg/mL produced 35.3% inhibition.
The compound `CN(C)c1ccc(/C=C/C(=O)[C@H]2CC[C@H]3[C@H]4[C@H]([C@H](O)C[C@]23C)[C@@]2(C)CC[C@H](O)CC2=C[C@H]4O)cc1` yielded an inhibition at 50 µg/mL of 39%.
The result for `CC(=O)[C@H]1CC[C@H]2[C@H]3[C@H]([C@H](O)C[C@]12C)[C@@]1(C)CC[C@H](O)CC1=C[C@H]3O` reads 21.7%.

The record behind these values is ChEMBL document CHEMBL1154667, “Synthesis of 3beta, 7alpha, 11alpha-trihydroxy-pregn-21-benzylidene-5-en-20-one derivatives and their cytotoxic activities” (2009).
